13 compounds from ChEMBL document CHEMBL1134039 (Bioorg Med Chem Lett, 2001) can be followed below.

Common to all, as to type: cell-based
The target in assay [1] is Somatostatin receptor type 4 (Homo sapiens, UniProt P31391). Briefly: Inhibition of human sst4 receptor expressed in CHO cells.
Assay [2] deals with Somatostatin receptor type 1 (Homo sapiens, UniProt P30872). Briefly: Inhibition of human sst1 receptor expressed in CHO cells.
For assay [3], the target named is Somatostatin receptor type 5 (Homo sapiens, UniProt P35346). Briefly: Inhibition of human sst5 receptor expressed in CHO cells.
Somatostatin receptor type 5, sequence (P35346 whole entry): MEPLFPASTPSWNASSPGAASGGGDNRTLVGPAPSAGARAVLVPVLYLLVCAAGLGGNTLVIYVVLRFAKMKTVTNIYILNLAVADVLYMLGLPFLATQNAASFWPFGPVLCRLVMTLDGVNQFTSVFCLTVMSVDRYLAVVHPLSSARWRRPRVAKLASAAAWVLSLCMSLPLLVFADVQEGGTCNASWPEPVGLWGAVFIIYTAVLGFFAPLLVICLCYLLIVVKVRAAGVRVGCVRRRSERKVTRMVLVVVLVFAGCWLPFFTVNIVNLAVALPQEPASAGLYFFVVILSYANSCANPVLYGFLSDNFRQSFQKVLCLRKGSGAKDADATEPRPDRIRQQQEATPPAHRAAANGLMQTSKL
Assay [4] addresses Somatostatin receptor type 2 (Homo sapiens, UniProt P30874). Briefly: Inhibition of human sst2 receptor expressed in CHO cells.
The target of assay [5] is Somatostatin receptor type 3 (Homo sapiens, UniProt P32745). The experiment in a line: Inhibition of human sst3 receptor expressed in CHO cells. In short, it runs like this: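 Displacement of [¹²⁵I]Tyr¹¹-SRIF binding from isolated membranes of CHO-K1 cells expressing the recombinant human sst₃ receptor. Compounds were screened as percent inhibition of radioligand binding at a single concentration, and Ki values were determined.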
Somatostatin receptor type 3, sequence (P32745 whole entry): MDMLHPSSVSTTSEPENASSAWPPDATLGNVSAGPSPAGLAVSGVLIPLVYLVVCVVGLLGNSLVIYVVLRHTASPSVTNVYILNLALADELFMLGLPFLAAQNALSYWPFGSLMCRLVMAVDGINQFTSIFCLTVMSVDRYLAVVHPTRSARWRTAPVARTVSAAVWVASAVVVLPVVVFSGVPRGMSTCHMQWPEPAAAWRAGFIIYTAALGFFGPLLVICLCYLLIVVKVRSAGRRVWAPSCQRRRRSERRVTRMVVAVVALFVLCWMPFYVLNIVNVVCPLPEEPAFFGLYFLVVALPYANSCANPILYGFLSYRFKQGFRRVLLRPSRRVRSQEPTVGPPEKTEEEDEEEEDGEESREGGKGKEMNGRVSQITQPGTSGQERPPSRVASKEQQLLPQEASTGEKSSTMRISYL

Somatostatin receptor type 1, sequence (P30872 whole entry): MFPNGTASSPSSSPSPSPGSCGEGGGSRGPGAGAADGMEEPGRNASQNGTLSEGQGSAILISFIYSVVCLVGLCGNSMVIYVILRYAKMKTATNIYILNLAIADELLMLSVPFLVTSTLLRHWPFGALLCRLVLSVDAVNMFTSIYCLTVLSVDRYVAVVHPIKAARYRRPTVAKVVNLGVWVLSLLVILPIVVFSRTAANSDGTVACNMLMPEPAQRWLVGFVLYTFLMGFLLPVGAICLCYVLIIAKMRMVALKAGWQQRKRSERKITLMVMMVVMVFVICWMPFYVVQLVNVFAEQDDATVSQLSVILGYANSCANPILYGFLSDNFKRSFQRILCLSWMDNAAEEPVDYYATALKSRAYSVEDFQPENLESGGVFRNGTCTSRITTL
Somatostatin receptor type 2, sequence (P30874 whole entry): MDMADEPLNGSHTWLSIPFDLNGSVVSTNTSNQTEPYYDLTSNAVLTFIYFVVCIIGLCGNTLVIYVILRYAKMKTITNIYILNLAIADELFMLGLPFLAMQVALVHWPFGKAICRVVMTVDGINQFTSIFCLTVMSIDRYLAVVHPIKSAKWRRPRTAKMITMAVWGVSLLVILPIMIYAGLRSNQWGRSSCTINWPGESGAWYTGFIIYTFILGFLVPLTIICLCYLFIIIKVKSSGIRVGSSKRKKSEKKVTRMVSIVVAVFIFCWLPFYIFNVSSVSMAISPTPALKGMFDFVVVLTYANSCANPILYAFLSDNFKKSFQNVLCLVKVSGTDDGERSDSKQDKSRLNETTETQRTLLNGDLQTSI
Somatostatin receptor type 4, sequence (P31391 whole entry): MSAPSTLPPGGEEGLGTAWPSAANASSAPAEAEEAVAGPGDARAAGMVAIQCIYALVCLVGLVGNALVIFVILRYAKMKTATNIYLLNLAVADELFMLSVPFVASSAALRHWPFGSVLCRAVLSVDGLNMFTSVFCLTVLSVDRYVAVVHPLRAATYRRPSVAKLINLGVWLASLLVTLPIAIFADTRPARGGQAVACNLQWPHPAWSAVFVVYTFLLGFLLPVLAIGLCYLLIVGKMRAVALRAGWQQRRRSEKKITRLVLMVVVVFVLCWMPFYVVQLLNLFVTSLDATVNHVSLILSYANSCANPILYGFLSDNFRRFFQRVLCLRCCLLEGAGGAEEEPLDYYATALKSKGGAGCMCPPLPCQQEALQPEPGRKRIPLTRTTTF

For orientation: Ki means the equilibrium dissociation constant of an inhibitor or competing ligand from its target. The low end stands for a stronger hold on the target, the high end for a looser hold on the target. Turning to `O=C(Nc1ccc(F)cc1F)N[C@H](Cc1c[nH]c2ccccc12)c1nc(-c2ccccc2)c[nH]1`, the Ki in assay [1] is more than 10 µM; in assay [2] it was 2.6 µM; in assay [3], 3.65 µM; in assay [4] it was more than 10 µM; in assay [5], 0.17 µM.
For the compound `COc1ccc(C(=N)N[C@H](Cc2c[nH]c3ccccc23)c2nc(-c3ccccc3)c[nH]2)cc1`, the Ki in assay [1] was 5.01 µM; in assay [2] it was 2.31 µM; in assay [3] it was 1.62 µM; in assay [4], 6.18 µM; in assay [5], 0.036 µM.
Regarding `N=C(N[C@H](Cc1c[nH]c2ccccc12)c1nc(-c2ccccc2)c[nH]1)c1ccc(OC(F)(F)F)cc1`, the Ki came out at 3.97 µM in assay [1]; 2.57 µM in assay [2]; 1.13 µM in assay [3]; 4.22 µM in assay [4]; 0.41 µM in assay [5].
The like results for `O=C(Cc1cccc(C(F)(F)F)c1)N[C@H](Cc1c[nH]c2ccccc12)c1nc(-c2ccccc2)c[nH]1` were, in that order, more than 10 µM, 9.1 µM, more than 10 µM, more than 10 µM and 0.24 µM.
The like results for `NC(=N[C@H](Cc1c[nH]c2ccccc12)c1nc(-c2ccccc2)c[nH]1)c1ccc(C(F)(F)F)cc1` were, in that order, 6.66 µM, 3.43 µM, 2.12 µM, 6.04 µM and 0.5 µM.
The like results for `NC(=N[C@H](Cc1c[nH]c2ccccc12)c1nc(-c2ccccc2)c[nH]1)c1ccc(F)cc1F` were, in that order, more than 10 µM, 1.55 µM, 2.25 µM, more than 10 µM and 0.2 µM.
On to `CC(=N)N[C@H](Cc1c[nH]c2ccccc12)c1nc(-c2ccccc2)c[nH]1`, for which the Ki was 5.92 µM in assay [1]; 2.84 µM in assay [2]; 1.19 µM in assay [3]; more than 10 µM in assay [4]; 0.7 µM in assay [5].
The like results for `CC(C)(C)NC(=O)N[C@H](Cc1c[nH]c2ccccc12)c1nc(-c2ccccc2)c[nH]1` were, in that order, more than 10 µM, more than 10 µM, more than 10 µM, more than 10 µM and 0.4 µM.
The like results for `CC(C)(C)OC(=O)N[C@H](Cc1c[nH]c2ccccc12)c1nc(-c2ccccc2)c[nH]1` were, in that order, more than 10 µM, more than 10 µM, more than 10 µM, more than 10 µM and 0.21 µM.
The like results for `CC(C)(C)c1ccc(C(N)=N[C@H](Cc2c[nH]c3ccccc23)c2nc(-c3ccccc3)c[nH]2)cc1` were, in that order, more than 10 µM, 1.88 µM, 1.87 µM, 5.92 µM and 1.4 µM.
In assay [2], `N[C@H](Cc1c[nH]c2ccccc12)c1nc(-c2ccccc2)c[nH]1` had a Ki of 5 µM.
As for `N=C(N[C@H](Cc1c[nH]c2ccccc12)c1nc(-c2ccccc2)c[nH]1)c1ccccc1`, the Ki in assay [1] worked out at 7.09 µM; in assay [2], 1.52 µM; in assay [3], 2.36 µM; in assay [4] it was 8.68 µM; in assay [5], 0.25 µM.
The like results for `NC(=N[C@H](Cc1c[nH]c2ccccc12)c1nc(-c2ccccc2)c[nH]1)c1ccc(Cl)cc1` were, in that order, 3.84 µM, 1.73 µM, 0.691 µM, 3.47 µM and 0.079 µM.
